In ChEMBL document CHEMBL1240422, “Design, synthesis and biological evaluation of 3,5-diaryl-isoxazoline/isoxazole-pyrrolobenzodiazepine conjugates as potential anticancer agents” (2010):
Activity calls are given as the source filed them. The calls are words filed in the database; no cut-off is given here.

Columns and labels:
HL-60(TB) = test: Anticancer activity against human HL-60(TB) cells after 48 hrs by SRB assay; assay type: functional; conditions: HL-60, 48 h
OVCAR-3 = test: Anticancer activity against human OVCAR-3 cells after 48 hrs by SRB assay; assay type: functional; conditions: OVCAR-3, 48 h
RPMI-8226 = test: Anticancer activity against human RPMI8226 cells after 48 hrs by SRB assay; assay type: functional; conditions: RPMI-8226, 48 h
BT-549 = test: Anticancer activity against human BT549 cells after 48 hrs by SRB assay; assay type: functional; conditions: BT-549, 48 h
CCRF-CEM = test: Anticancer activity against human CCRF-CEM cells after 48 hrs by SRB assay; assay type: functional
DU-145 = test: Anticancer activity against human DU145 cells after 48 hrs by SRB assay; assay type: functional; conditions: DU-145, 48 h
NCI-H522 = test: Anticancer activity against human NCI-H522 cells after 48 hrs by SRB assay; assay type: functional; conditions: NCI-H522, 48 h
PC-3 = test: Anticancer activity against human PC3 cells after 48 hrs by SRB assay; assay type: functional; conditions: PC-3, 48 h
Outline: (§1)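 Grown in RPMI 1640 with 10% FBS and 2 mM L-glutamine at 37 °C, 5% CO2. Seeded at densities set by doubling time, then preincubated 24 h. Continuous 48 h drug exposure at four concentrations (0.1, 1, 10, 100), triplicate wells. Fixed with cold TCA (final 10%) at 4 °C, 60 min. Stained with 0.4% SRB in 1% acetic acid, eluted with 10 mM Tris base, read at 540/690 nm. Percent growth versus control wells.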

SK-MEL-2 = test: Anticancer activity against human SK-MEL-2 cells after 48 hrs by SRB assay; assay type: functional; conditions: SK-MEL-2, 48 h
SN12C = test: Anticancer activity against human SN12C cells after 48 hrs by SRB assay; assay type: functional
HCT-15 = test: Anticancer activity against human HCT15 cells after 48 hrs by SRB assay; assay type: functional; conditions: HCT-15, 48 h
786-0 = test: Anticancer activity against human 786-0 cells after 48 hrs by SRB assay; assay type: functional; conditions: 786-0, 48 h
SF-268 = test: Anticancer activity against human SF268 cells after 48 hrs by SRB assay; assay type: functional; conditions: SF-268, 48 h
SNB-19 = test: Anticancer activity against human SNB19 cells after 48 hrs by SRB assay; assay type: functional; conditions: SNB-19, 48 h
NCI-H460 = test: Anticancer activity against human NCI-H460 cells after 48 hrs by SRB assay; assay type: functional; conditions: NCI-H460, 48 h
KM12 = test: Anticancer activity against human KM12 cells after 48 hrs by SRB assay; assay type: functional; conditions: KM12, 48 h
HCC 2998 = test: Anticancer activity against human HCC2998 cells after 48 hrs by SRB assay; assay type: functional; conditions: HCC 2998, 48 h
Malme-3M = test: Anticancer activity against human MALME-3M cells after 48 hrs by SRB assay; assay type: functional
COLO 205 = test: Anticancer activity against human COLO205 cells after 48 hrs by SRB assay; assay type: functional; conditions: COLO 205, 48 h; outline: as §1
NCI-H226 = test: Anticancer activity against human NCI-H226 cells after 48 hrs by SRB assay; assay type: functional; conditions: NCI-H226, 48 h
MDA-MB-468 = test: Anticancer activity against human MDA-MB-468 cells after 48 hrs by SRB assay; assay type: functional; conditions: MDA-MB-468, 48 h
HOP-92 = test: Anticancer activity against human HOP92 cells after 48 hrs by SRB assay; assay type: functional; conditions: HOP-92, 48 h
OVCAR-5 = test: Anticancer activity against human OVCAR5 cells after 48 hrs by SRB assay; assay type: functional; conditions: OVCAR-5, 48 h
SK-OV-3 = test: Anticancer activity against human SKOV3 cells after 48 hrs by SRB assay; assay type: functional; conditions: SK-OV-3, 48 h
SK-MEL-28 = test: Anticancer activity against human SK-MEL-28 cells after 48 hrs by SRB assay; assay type: functional; conditions: SK-MEL-28, 48 h
MDA-MB-435 = test: Anticancer activity against human MDA-MB-435 cells after 48 hrs by SRB assay; assay type: functional; conditions: MDA-MB-435, 48 h
MCF7 = test: Anticancer activity against human MCF7 cells after 48 hrs by SRB assay; assay type: functional; conditions: MCF7, 48 h; outline: as §1
OVCAR-8 = test: Anticancer activity against human OVCAR8 cells after 48 hrs by SRB assay; assay type: functional; conditions: OVCAR-8, 48 h
U-251 = test: Anticancer activity against human U251 cells after 48 hrs by SRB assay; assay type: functional; conditions: U-251, 48 h
IGROV-1 = test: Anticancer activity against human IGROV1 cells after 48 hrs by SRB assay; assay type: functional; conditions: IGROV-1, 48 h
MDA-MB-231 = test: Anticancer activity against human MDA-MB-231 cells after 48 hrs by SRB assay; assay type: functional; conditions: MDA-MB-231, 48 h
CAKI-1 = test: Anticancer activity against human Caki1 cells after 48 hrs by SRB assay; assay type: functional; conditions: CAKI-1, 48 h
UACC-62 = test: Anticancer activity against human UACC62 cells after 48 hrs by SRB assay; assay type: functional; conditions: UACC-62, 48 h
HCT-116 = test: Anticancer activity against human HCT116 cells after 48 hrs by SRB assay; assay type: functional; conditions: HCT-116, 48 h
UO-31 = test: Anticancer activity against human UO31 cells after 48 hrs by SRB assay; assay type: functional; conditions: UO-31, 48 h
EKVX = test: Anticancer activity against human EKVX cells after 48 hrs by SRB assay; assay type: functional
OVCAR-4 = test: Anticancer activity against human OVCAR4 cells after 48 hrs by SRB assay; assay type: functional; conditions: OVCAR-4, 48 h
NCI-H322M = test: Anticancer activity against human NCI-H322M cells after 48 hrs by SRB assay; assay type: functional
SK-MEL-5 = test: Anticancer activity against human SK-MEL-5 cells after 48 hrs by SRB assay; assay type: functional; conditions: SK-MEL-5, 48 h
A498 = test: Anticancer activity against human A498 cells after 48 hrs by SRB assay; assay type: functional; conditions: A498, 48 h
HOP-62 = test: Anticancer activity against human HOP62 cells after 48 hrs by SRB assay; assay type: functional; conditions: HOP-62, 48 h; outline: as §1
TK-10 = test: Anticancer activity against human TK10 cells after 48 hrs by SRB assay; assay type: functional; conditions: TK-10, 48 h
A549 = test: Anticancer activity against human A549 cells after 48 hrs by SRB assay; assay type: functional; conditions: A549, 48 h; outline: as §1
LOX IMVI = test: Anticancer activity against human LOXIMVI cells after 48 hrs by SRB assay; assay type: functional
RXF 393 = test: Anticancer activity against human […] cells after 48 hrs by SRB assay; assay type: functional; conditions: RXF 393, 48 h
NCI-H23 = test: Anticancer activity against human NCI-H23 cells after 48 hrs by SRB assay; assay type: functional; conditions: NCI-H23, 48 h
MOLT-4 = test: Anticancer activity against human MOLT4 cells after 48 hrs by SRB assay; assay type: functional; conditions: MOLT-4, 48 h
ACHN = test: Anticancer activity against human ACHN cells after 48 hrs by SRB assay; assay type: functional
HT-29 = test: Anticancer activity against human HT-29 cells after 48 hrs by SRB assay; assay type: functional; conditions: HT-29, 48 h
SNB-75 = test: Anticancer activity against human SNB75 cells after 48 hrs by SRB assay; assay type: functional; conditions: SNB-75, 48 h
SW-620 = test: Anticancer activity against human SW620 cells after 48 hrs by SRB assay; assay type: functional; conditions: SW-620, 48 h
[1] = Anticancer activity against human Hs 578T cells after 48 hrs by SRB assay; assay type: functional
M14 = test: Anticancer activity against human M14 cells after 48 hrs by SRB assay; assay type: functional; conditions: M14, 48 h
SR = test: Anticancer activity against human SR cells after 48 hrs by SRB assay; assay type: functional
K562 = test: Anticancer activity against human K562 cells after 48 hrs by SRB assay; assay type: functional; conditions: K562, 48 h
UACC-257 = test: Anticancer activity against human UACC257 cells after 48 hrs by SRB assay; assay type: functional; conditions: UACC-257, 48 h
T47D = test: Anticancer activity against human T47D cells after 48 hrs by SRB assay; assay type: functional
SF-539 = test: Anticancer activity against human SF539 cells after 48 hrs by SRB assay; assay type: functional; conditions: SF-539, 48 h
A-375 [2] = test: Cytotoxicity against human A375 cells at 4 uM after 24 hrs […]; assay type: functional, cell-based
A-375 [3] = test: Cell cycle arrest in human A375 cells assessed as accumulation at G2/M phase at 4 uM after 24 hrs using propidium iodide staining by FACS; assay type: functional
Outline: (§2)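 Treated A375 cells (24 h) were harvested with trypsin-EDTA and fixed in ice-cold 70% ethanol (4 °C, 30 min). After a PBS wash, they were incubated with 1 mg/mL RNase A (37 °C, 30 min) and stained with propidium iodide solution containing trisodium citrate and Triton X-100. DNA content was measured by flow cytometry on 20,000 events. Controls were DMSO-treated.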

A-375 [4] = test: Cell cycle arrest in human A375 cells assessed as accumulation at G0/G1 phase at 4 uM after 24 hrs using propidium iodide staining by FACS; assay type: functional; outline: as §2
A-375 [5] = test: Cell cycle arrest in human A375 cells assessed as accumulation at S phase at 4 uM after 24 hrs using propidium iodide staining by FACS; assay type: functional; outline: as §2

**Q.** What does the source list for `COc1ccc(C2CC(c3cc(OC)c(OC)c(OC)c3)=NO2)cc1OCCCCOc1cc2c(cc1OC)C(=O)N1CCC[C@H]1C=N2` (some centres not stated)?
**A.** GI50 (HL-60(TB)): 1.9 µM; GI50 (OVCAR-3): 1.94 µM; GI50 (RPMI-8226): 1.43 µM; GI50 (BT-549): 1.23 µM; GI50 (CCRF-CEM): 1.41 µM; GI50 (DU-145): 0.32 µM; GI50 (NCI-H522): 0.61 µM; GI50 (PC-3): 0.32 µM; GI50 (SK-MEL-2): 2.03 µM; GI50 (SN12C): 1.58 µM; GI50 (HCT-15): 2.27 µM; GI50 (786-0): 1.57 µM; GI50 (SF-268): 1.89 µM; GI50 (SNB-19): 1.96 µM; GI50 (NCI-H460): 1.85 µM; GI50 (KM12): 1.74 µM; GI50 (HCC 2998): 1.58 µM; GI50 (Malme-3M): 2.88 µM; GI50 (COLO 205): 1.96 µM; GI50 (NCI-H226): 1.67 µM; GI50 (MDA-MB-468): 1.34 µM; GI50 (HOP-92): 2.47 µM; GI50 (OVCAR-5): 3.13 µM; GI50 (SK-OV-3): 3.37 µM; GI50 (SK-MEL-28): 2.07 µM; GI50 (MDA-MB-435): 3.54 µM; GI50 (MCF7): 1.75 µM; GI50 (OVCAR-8): 2.55 µM; GI50 (U-251): 1.73 µM; GI50 (IGROV-1): 1.57 µM; GI50 (MDA-MB-231): 1.15 µM; GI50 (CAKI-1): 3.09 µM; GI50 (UACC-62): 1.52 µM; GI50 (HCT-116): 1.7 µM; GI50 (UO-31): 2.09 µM; GI50 (EKVX): 3.68 µM; GI50 (OVCAR-4): 2.07 µM; GI50 (NCI-H322M): 3.46 µM; GI50 (SK-MEL-5): 1.47 µM; GI50 (A498): 1.72 µM; GI50 (HOP-62): 1.68 µM; GI50 (TK-10): 3.51 µM; GI50 (A549): 2.33 µM; GI50 (LOX IMVI): 1.47 µM; GI50 (RXF 393): 1.39 µM; GI50 (NCI-H23): 1.83 µM; GI50 (MOLT-4): 1.85 µM; GI50 (ACHN): 2.41 µM; GI50 (HT-29): 2.75 µM; GI50 (SNB-75): 1.71 µM; GI50 (SW-620): 1.55 µM; GI50 [1]: 1.1 µM; GI50 (M14): 1.73 µM; GI50 (SR): 1.12 µM; GI50 (K562): 1.26 µM; GI50 (UACC-257): 2.33 µM; GI50 (T47D): 1.31 µM; GI50 (SF-539): 1.8 µM

**Q.** What does the source list for `COc1ccc(/C=C\c2cc(OC)c(OC)c(OC)c2)cc1O` [COMBRETASTATIN A4]?
**A.** Activity (A-375 [2]): Active; Activity (A-375 [3]): 12.81%; Activity (A-375 [4]): 49.08%; Activity (A-375 [5]): 38.1%
